Published values gathered from unrelated publications.
Lines come from different studies, so protocols differ.
Read-out: metabolic stability
Species: human

O=C1CC[C@H](N2Cc3cc(N4CCN(CC5CCN(c6ccc([C@@H]7c8ccc(O)cc8CC[C@@H]7c7ccccc7)cc6)CC5)CC4)ccc3C2=O)C(=O)N1
half-life (hepatocytes; 1 µM): 53.8 min

O=c1ccc2ccc(O)cc2o1
half-life (liver microsomes): 1.85 min

CSc1ncc(Br)c(C(=O)N[C@@H](CCC(=O)O)C(=O)N[C@@H](Cc2ccc3ccccc3c2)C(=O)N[C@@H](CC(C)C)C(=O)N[C@@H]2C[C@H]2c2ccccc2)n1
half-life (plasma): 1900 min

CC1(CN)CCN(c2cnc3c(Sc4ccncc4Cl)n[nH]c3n2)CC1
half-life (liver microsomes): 36.7 min

Nc1ncnc2c1ncn2[C@@H]1O[C@H](CO)C[C@H]1O
half-life (liver microsomes; 1 µM): 12.3 min

CC(C)[N+](C)(CCOC(=O)C1c2ccccc2Oc2ccccc21)C(C)C
half-life (plasma): 25.8 min

O=c1ccc2ccc(O)cc2o1
half-life (hepatocytes; 1 µM): 12.4 min

CCC(CC)COC(=O)[C@H](C)N[P@](=O)(OC[C@@H]1C[C@@H](O)[C@H](n2cnc3c(N)nc(F)nc32)O1)Oc1ccccc1
half-life (liver microsomes; 1 µM): 1.42 min

O=c1ccc2cc(O)ccc2o1
half-life (liver microsomes; 20 µM): 63.5 min

O=C(c1ccc(F)cc1)C1CCN(CCn2c(=O)[nH]c3ccccc3c2=O)CC1
half-life (liver microsomes): 35.4 min

CCOc1ccc(NC(C)=O)cc1
half-life (liver microsomes): 67.1 min

CC(C)Oc1ccc(S(=O)(=O)c2ccc(Oc3cc(OCC(N)=O)c(C(=O)C(Cl)Cl)cc3[N+](=O)[O-])cc2)cc1
half-life (liver microsomes; 20 µM): 46.7 min

CCOc1ccc2ccc(=O)oc2c1
half-life (hepatocytes; 1 µM): 11.4 min

COc1ccc([C@@H]2Sc3ccccc3N(CCN(C)C)C(=O)[C@@H]2OC(C)=O)cc1
half-life (liver microsomes): 53.5 min

CCC(CC)COC(=O)[C@H](C)N[P@@](=O)(OC[C@@H]1C[C@@H](O)[C@H](n2cnc3c(N)ncnc32)O1)Oc1ccccc1
half-life (liver microsomes; 1 µM): 0.67 min
